Results pooled from the literature.
Target: Serine/threonine-protein kinase 25 (STK25, Homo sapiens, UniProt O00506)

Compound	read-out	method	tested at	remaining binding [%]
O=C(c1ccc(Nc2ncc(Cl)c(-c3ccc(Cl)s3)n2)cc1)N1CCC(N2CCCC2)CC1	binding	competition with immobilised ligand	1 µM	22
CN(C)C(=O)Cn1cc(-c2nc(C3(c4ccc(-c5cnc(N)nc5)cc4)CC3)no2)cn1	cell-free assay	competition with immobilised ligand	1 µM	100
CN(C)c1nccc(-c2cnc3ncccn23)n1	binding	–	1 µM	100
COc1ncc2cc3ccccc3nc2c1C#N	cell-free assay	competition with immobilised ligand	5 µM	100
CCCCN(CCCC)C(=O)CN1C[C@H](c2cc(OC)c3c(c2)OCO3)[C@@H](C(=O)O)[C@@H]1CC(C)(C)CCC	cell-free assay	competition with immobilised ligand	1 µM	100
O=C(c1ccc(Nc2nccc(-c3cc4ccccc4s3)n2)cc1)N1CCC(N2CCCC2)CC1	binding	competition with immobilised ligand	1 µM	22
CCC(=O)N[C@H]1CC[C@@H](C(=O)N(C)c2ccc(-c3nc4ccccc4o3)cc2)C1	cell-free assay	competition with immobilised ligand	1 µM	100
C[C@H]1CCN(c2nccc(-c3cnn4ncccc34)n2)C1	binding	–	1 µM	100
C=CC(=O)N1CCC(C(=O)NCC(=O)N2CCN(c3nc(-c4cnc(N)nc4C(F)F)nc(N4CCOCC4)n3)CC2)CC1	binding	competition with immobilised ligand	1 µM	96
F[C@@H]1CCN(c2nccc(-c3cnn4ncccc34)n2)C1	binding	–	1 µM	100
COc1cnc(Nc2cccc(S(N)(=O)=O)c2)nc1N1CCN(c2ccccc2)CC1	binding	competition with immobilised ligand	1 µM	100
CCCOc1ccc([C@H]2[C@H](C(=O)O)[C@@H](c3ccc4c(c3)OCO4)CN2CC(=O)Nc2c(CC)cccc2CC)cc1	cell-free assay	competition with immobilised ligand	1 µM	100
CCN1CCN(Cc2ccc(C(=O)Nc3ccc(C)c(Oc4ccc5c(c4)CC(=O)N5)c3)cc2C(F)(F)F)CC1	binding	competition with immobilised ligand	1 µM	100
Cc1cnc(Nc2ccc(C(=O)N3CCC(N4CCCC4)CC3)cc2)nc1-c1cc2ccccc2s1	binding	competition with immobilised ligand	1 µM	21
N[C@H]1CCN(c2nccc(-c3cnn4ncccc34)n2)C1	binding	–	1 µM	100
CN([C@@H]1CCc2c(CC(=O)O)c3cc(S(C)(=O)=O)ccc3n2C1)S(=O)(=O)c1ccc(F)cc1	cell-free assay	competition with immobilised ligand	1 µM	100
CN(C)c1nccc(-c2cnn3ncccc23)n1	binding	–	1 µM	90
O=C(NCC1CCOCC1)c1n[nH]cc1NC(=O)c1c(F)cccc1F	binding	competition with immobilised ligand	1 µM	95
CN(CCCC(F)(F)F)c1nccc(-c2cnn3ncccc23)n1	binding	–	1 µM	100
CNC(=O)Nc1ccc2c(c1)CC[C@@]21OC(=O)N(CC(=O)N(Cc2ccc(F)cc2)[C@@H](C)C(F)(F)F)C1=O	cell-free assay	competition with immobilised ligand	1 µM	99
